Measurements taken from ChEMBL document CHEMBL1138778, “Effects of altering the electronics of 2-methoxyestradiol on cell proliferation, on cytotoxicity in human cancer cell cultures, and on tubulin polymerization” (J Med Chem, 2004).
pIC50: −log10 of the molar value.

Legend:
HUVEC = assay: Inhibitory concentration against growth of HUVEC […] cell line; format: functional, cell-based; conditions: Homo sapiens
Outline: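 HUVEC, used up to five passages in EGM with bovine brain extract and antibiotic-antimycotic, seeded at 3000 cells/well and attached overnight. Cells were exposed to compound for 48 h. Proliferation was read by BrdU-incorporation colorimetric ELISA or by cell counting, in triplicate, with experiments repeated at least twice.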

MDA-MB-231 = assay: Inhibitory concentration against growth of MDA-MB-231 cancer cell line; format: functional, cell-based; conditions: Homo sapiens
Outline: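 MDA-MB-231 cells in DMEM/F12 (1:1) with 10% FBS, seeded at 1000 cells/well and attached overnight. Cells were exposed to compound for 48 h. Proliferation was read by BrdU-incorporation colorimetric ELISA or by cell counting, in triplicate, with experiments repeated at least twice.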

[1] = Growth inhibitory concentration against human cancer cell line; format: functional; conditions: Cancer cell lines
Outline: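 NCI human cancer cell line antiproliferative screen, tested over 10^-4 to 10^-8 M. GI50 is the concentration giving 50% growth inhibition of each cell line. The mean graph midpoint is the average GI50 across all lines tested, with values outside the range set to 10^-8 or 10^-4 M.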

HOP-62 = assay: Growth inhibitory concentration against human lung cancer HOP-62 cell line; format: functional
Outline: (§1)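 Screen over 10^-4 to 10^-8 M in a human cancer cell line panel. GI50 is the concentration giving 50% growth inhibition of the individual cell line.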

SN12C = assay: Growth inhibitory concentration against human renal SN12C cancer cell line; format: functional
Outline: (§2)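 Human cancer cell line antiproliferative screen, compounds tested over 10^-4 to 10^-8 M. GI50 is the concentration giving 50% growth inhibition of the individual cell line. GI50 values outside the tested range were set to the range limits (10^-8 or 10^-4 M) when averaging across all lines tested to give the mean graph midpoint.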

HCT-116 = assay: Growth inhibitory concentration against human colon cancer HCT116 cell line; format: functional; outline: as §1
SF-539 = assay: Growth inhibitory concentration against human CNS SF-539 cancer cell line; format: functional; outline: as §2
Tubulin beta chain = Tubulin beta chain (Bos taurus, UniProt Q6B856); assay: Inhibitory concentration against bovine brain tubulin polymerization; format: functional
Sequence of Tubulin beta chain (Q6B856 whole entry): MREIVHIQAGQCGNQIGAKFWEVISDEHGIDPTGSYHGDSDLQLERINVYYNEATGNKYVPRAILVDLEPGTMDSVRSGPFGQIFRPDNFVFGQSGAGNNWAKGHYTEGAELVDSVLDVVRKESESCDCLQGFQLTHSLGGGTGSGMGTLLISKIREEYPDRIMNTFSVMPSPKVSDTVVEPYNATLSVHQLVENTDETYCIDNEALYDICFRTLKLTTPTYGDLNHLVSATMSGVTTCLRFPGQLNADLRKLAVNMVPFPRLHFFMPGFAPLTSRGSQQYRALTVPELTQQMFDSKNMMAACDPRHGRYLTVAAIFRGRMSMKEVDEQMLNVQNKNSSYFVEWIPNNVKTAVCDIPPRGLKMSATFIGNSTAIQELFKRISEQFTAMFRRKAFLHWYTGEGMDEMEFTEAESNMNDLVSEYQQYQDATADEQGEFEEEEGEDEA
Outline: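 Bovine brain tubulin, 1.2 mg/mL (12 μM), was preincubated with a range of compound concentrations and then chilled on ice. GTP was added and assembly followed by turbidity at 350 nm for 20 min at 26 °C. IC50 is the concentration halving assembly at 20 min, from at least two independent assays.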

OVCAR-3 = assay: Growth inhibitory concentration against human ovarian OVCAR-3 cancer cell line; format: functional; outline: as §2
DU-145 = assay: Growth inhibitory concentration against human prostate DU-145 cancer cell line; format: functional
Outline: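 Human cancer cell line screen across 10^-4 to 10^-8 M compound. GI50 is the concentration giving 50% growth inhibition of the individual cell line. GI50 values below or above the tested range were taken as 10^-8 M or 10^-4 M.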

UACC-62 = assay: Growth inhibitory concentration against human melanoma UACC-62 cancer cell line; format: functional; outline: as §2
MDA-MB-435 = assay: Growth inhibitory concentration against human breast MDA-MB-435 cancer cell line; format: functional; outline: as §2

SMILES	pIC50 (HUVEC)	pIC50 (MDA-MB-231)	GI50 [1] [µM]	GI50 (HOP-62) [µM]	GI50 (SN12C) [µM]	GI50 (HCT-116) [µM]	GI50 (SF-539) [µM]	pIC50 (Tubulin beta chain)	GI50 (OVCAR-3) [µM]	GI50 (DU-145) [µM]	GI50 (UACC-62) [µM]	GI50 (MDA-MB-435) [µM]
C/C=C/c1cc2c(cc1O)CC[C@@H]1[C@@H]2CC[C@]2(C)[C@@H](O)CC[C@@H]12	6.23	6.19	–	–	–	–	–	–	–	–	–	–
COc1cc2c(cc1O)CC[C@@H]1[C@@H]2CC[C@]2(C)[C@@H](O)CC[C@@H]12 [2-METHOXYESTRADIOL]	–	–	1.3	0.7	0.95	0.47	0.32	5.28	0.21	1.8	0.36	0.08
